Data taken from ChEMBL document CHEMBL1133298, “N1-Arylsulfonyl-N2-(1-aryl)ethyl-3-phenylpropane-1,2-diamines as novel calcimimetics acting on the calcium sensing receptor” (Bioorg Med Chem Lett, 2000).

Biological target: T1, Extracellular calcium-sensing receptor (Rattus norvegicus) (UniProt P48442)
T1 sequence (whole entry): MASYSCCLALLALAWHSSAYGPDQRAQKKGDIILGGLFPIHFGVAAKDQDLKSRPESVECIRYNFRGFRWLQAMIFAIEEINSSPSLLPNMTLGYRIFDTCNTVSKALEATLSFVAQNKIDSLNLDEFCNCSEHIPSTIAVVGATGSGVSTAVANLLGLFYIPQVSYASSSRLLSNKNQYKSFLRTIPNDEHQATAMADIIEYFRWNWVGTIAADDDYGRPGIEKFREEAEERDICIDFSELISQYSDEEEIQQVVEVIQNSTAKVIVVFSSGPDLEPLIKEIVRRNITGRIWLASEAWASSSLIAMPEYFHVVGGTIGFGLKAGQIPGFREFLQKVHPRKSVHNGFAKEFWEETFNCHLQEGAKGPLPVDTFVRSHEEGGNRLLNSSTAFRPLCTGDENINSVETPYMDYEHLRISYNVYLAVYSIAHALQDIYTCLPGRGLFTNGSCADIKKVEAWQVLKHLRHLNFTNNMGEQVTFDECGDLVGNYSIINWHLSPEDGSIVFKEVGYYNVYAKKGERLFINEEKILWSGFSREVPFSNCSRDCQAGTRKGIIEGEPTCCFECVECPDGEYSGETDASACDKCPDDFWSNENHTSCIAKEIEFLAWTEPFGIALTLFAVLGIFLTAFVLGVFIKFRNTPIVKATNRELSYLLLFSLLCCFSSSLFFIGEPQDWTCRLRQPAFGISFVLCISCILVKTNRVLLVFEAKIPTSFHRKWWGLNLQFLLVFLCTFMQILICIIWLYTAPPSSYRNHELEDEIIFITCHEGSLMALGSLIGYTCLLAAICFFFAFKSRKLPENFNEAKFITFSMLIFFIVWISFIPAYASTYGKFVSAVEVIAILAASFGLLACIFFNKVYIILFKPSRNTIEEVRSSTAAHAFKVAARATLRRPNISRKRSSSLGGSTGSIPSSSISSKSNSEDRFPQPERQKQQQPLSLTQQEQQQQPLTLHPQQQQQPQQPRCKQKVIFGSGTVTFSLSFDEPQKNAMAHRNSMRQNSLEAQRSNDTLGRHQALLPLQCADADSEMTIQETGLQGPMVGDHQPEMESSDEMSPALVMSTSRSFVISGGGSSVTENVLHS
Assay: Compound was evaluated for accumulation of [3H]- IP in CHO (CaSR) cells expressing rat cloned calcium sensing receptor
Format: functional, cell-based
How it was run: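 CHO cells stably transfected with calcium sensing receptor cloned from rat brain. Grown in basal Ham's F-12 (0.3 mM Ca2+, 0.6 mM Mg2+) and prelabeled overnight with 0.5 µCi/mL myo-[3H]inositol. Drugs were made up at 10 mM in ethanol (stock), diluted in basal medium and tested at 10 µM with 2 mM extracellular Ca2+ at 37 °C. [3H]IP accumulation (phospholipase C activity) is given as % of the maximal response to 10 mM Ca2+, mean ±S.E.M.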

Accumulation [%] | Structure (SMILES)
83 | CC(NCC(Cc1ccccc1)NS(=O)(=O)c1cccc(Cl)c1)c1cccc2ccccc12 (centres undefined)
8 | CC(NCC(Cc1ccccc1)NS(=O)(=O)c1ccc([N+](=O)[O-])cc1)c1ccccc1 (centres undefined)
27 | CC(NCC(Cc1ccccc1)NS(=O)(=O)c1ccc(C(F)(F)F)cc1)c1cccc2ccccc12 (centres undefined)
80 | COc1ccc(S(=O)(=O)NC(CNC(C)c2cccc3ccccc23)Cc2ccccc2)cc1 (centres undefined)
45 | COc1ccc(CC(CNC(C)c2cccc3ccccc23)NS(=O)(=O)c2ccc(OC)cc2)cc1 (centres undefined)
47 | COc1ccc(S(=O)(=O)NC(CNC(C)c2cccc3ccccc23)Cc2ccc3c(c2)OCO3)cc1 (centres undefined)
16 | Cc1ccc(S(=O)(=O)NC(CNC(C)c2ccccc2)Cc2ccccc2)cc1 (centres undefined)
34 | COc1ccc(S(=O)(=O)NC(CNC(C)c2cccc(OC)c2)Cc2ccccc2)cc1 (centres undefined)
60 | COc1ccc(S(=O)(=O)NC(CNC(C)c2cccc3ccccc23)Cc2ccccc2Cl)cc1 (centres undefined)
106 | COc1cccc([C@@H](C)NCCCc2ccccc2Cl)c1
36 | COc1cccc(C(C)NCC(Cc2ccccc2)NS(=O)(=O)c2ccc(C)cc2)c1 (centres undefined)
78 | CC(NCC(Cc1ccccc1)NS(=O)(=O)c1ccccc1)c1cccc2ccccc12 (centres undefined)
28 | CC(NCC(Cc1ccccc1)NS(=O)(=O)c1ccc([N+](=O)[O-])cc1)c1cccc2ccccc12 (centres undefined)
38 | CC(NCC(Cc1ccccc1)NS(=O)(=O)c1ccc(Cl)cc1)c1cccc2ccccc12 (centres undefined)
97 | COc1ccc(S(=O)(=O)NC(CNC(C)c2cccc3ccccc23)Cc2ccccc2)cc1OC (centres undefined)
79 | CC(NCC(Cc1ccccc1)NS(=O)(=O)c1ccccc1Cl)c1cccc2ccccc12 (centres undefined)
2 | CC(NCC(Cc1ccccc1)NS(=O)(=O)c1ccc(N)cc1)c1ccccc1 (centres undefined)
65 | COc1ccc(S(=O)(=O)NC(CNC(C)c2cccc3ccccc23)Cc2ccccc2OC)cc1 (centres undefined)
68 | Cc1ccc(S(=O)(=O)NC(CNC(C)c2cccc3ccccc23)Cc2ccccc2)cc1 (centres undefined)
